ChEMBL document CHEMBL4715833, “Design, synthesis, in-vitro, in-vivo and in-silico studies of pyrrolidine-2,5-dione derivatives as multitarget anti-inflammatory agents” (Eur J Med Chem, 2020)
Activity calls are given as the source filed them. The calls are words filed in the database; no cut-off is given here.

What was measured:
Mus musculus [1] = experiment: Antiinflammatory activity in PGE2-induced paw edema in Balb/c mouse assessed as inhibition of paw edema at 100 mg/kg, ip administered 1 hr prior to PGE2 challenge and measured up to 5 hrs relative to control; type: functional; settings: time 2-6 hrs
Summary of the method: (§1)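 BALB/c mice of either sex (30–35 g), 8 per group, dosed i.p. with 10% DMSO, reference drug or compound (100 mg/kg). After 1 h, subplantar irritant: PGE2 0.01 µg/ml, bradykinin 20 µg/ml, histamine 0.1 ml of 1 mg/ml, or leukotriene 10 µg/ml.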

Mus musculus [2] = experiment: Antiinflammatory activity in leukotriene-induced paw edema in Balb/c mouse assessed as inhibition of paw edema at 100 mg/kg, ip administered 1 hr prior to leukotriene challenge and measured after 3 hrs relative to control; type: functional; settings: time 4 hrs; summary of the method: as §1
Mus musculus [3] = experiment: Antiinflammatory activity in histamine-induced paw edema in Balb/c mouse assessed as inhibition of paw edema at 100 mg/kg, ip administered 1 hr prior to histamine challenge and measured after 4 hrs relative to control; type: functional; settings: time 5 hrs; summary of the method: as §1
Mus musculus [4] = experiment: Antiinflammatory activity in PGE2-induced paw edema in Balb/c mouse assessed as inhibition of paw edema at 100 mg/kg, ip administered 1 hr prior to PGE2 challenge and measured after 1 hr relative to control; type: functional; settings: time 2 hrs; summary of the method: as §1
Mus musculus [5] = experiment: Antiinflammatory activity in PGE2-induced paw edema in Balb/c mouse assessed as inhibition of paw edema at 100 mg/kg, ip administered 1 hr prior to PGE2 challenge and measured after 5 hrs; type: functional, organism-based; settings: time 6.0 hrs; summary of the method: as §1
Mus musculus [6] = experiment: Antiinflammatory activity in leukotriene-induced paw edema in Balb/c mouse assessed as inhibition of paw edema at 100 mg/kg, ip administered 1 hr prior to leukotriene challenge and measured after 2 hrs relative to control; type: functional; settings: time 3 hrs; summary of the method: as §1

Cc1ccc(C(=O)CC2CC(=O)N(c3ccc(S(N)(=O)=O)cc3)C2=O)cc1 (stereo unspecified)
inhibition in vivo at 100 mg/kg (Mus musculus [1]): 61.6% | inhibition in vivo at 100 mg/kg (Mus musculus [2]): 74.4%

O=C1CCCCC1C1CC(=O)N(Cc2ccccc2)C1=O (stereo unspecified)
inhibition in vivo at 100 mg/kg (Mus musculus [3]): 17.1% | inhibition in vivo at 100 mg/kg (Mus musculus [4]): 50.5% | inhibition (Mus musculus [5]): Active | inhibition in vivo at 100 mg/kg (Mus musculus [6]): 60.1%
